By CC50 is commonly meant the concentration giving 50% cytotoxicity. One may read the inhibition as the percentage by which the read-out fell short of the control. The term Papp denotes a coefficient for how fast a substance crosses the barrier.

From ChEMBL document CHEMBL4609986 (Bioorg Med Chem, 2020) come the findings set out here.

The test system of data set [1] is HEK-293T. Nature of the data set: Cytotoxicity against human HEK293T cells transfected with DYRK1A co-tranfected with Renilla plasmid, pGL3-NFAT and NFATc1 assessed as reduction in luciferase activity by measuring cell number. The class given is cell-based. Particulars: hek-293t; call rule not given here. In short, it runs like this: (§1)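 HEK293T cells transfected with PEI using DYRK1A, Renilla plasmid, IL-2-based pGL3-NFAT firefly reporter and NFATc1. Next day the same transfected population was split into 96-well plates; 6 h later cells were treated for 48 h (11-point dose curve, n = 4), then lysed. EC50 from firefly/Renilla ratio, 4-parameter agonist fit. CC50 from loss of constitutive Renilla signal, 4-parameter inhibitor fit.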

For data set [2], the species on record is Homo sapiens. Nature of the data set: Selectivity index, ratio of CC50 for human HEK293T cells transfected with DYRK1A co-tranfected with Renilla plasmid, pGL3-NFAT and NFATc1 assessed as reduction in luciferase activity by measuring cell number to EC50 for human DYRK1A transfected in HEK293T cells co-transfected with Renilla plasmid, pGL3-NFAT and NFATc1 assessed as derepression of NFAT-dependent luciferase activity measured after 48 hrs by luciferase assay. It is filed as cell-based. In short, it runs like this: as §1

Data set [3] has as its target T1, Tyrosine-protein kinase ABL1 (Homo sapiens, UniProt P00519). The experiment in a line: Inhibition of wild-type human phosphorylated ABL1 (S229 to K512 residues) expressed in mammalian expression system assessed as residual activity at 500 nM by Kinomescan method relative to control. An outline of the steps:
(§2)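 Kinase panel of 468 kinases, scored as residual activity at 100 nM or 500 nM test compound.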

In data set [4] the target is T2, Aurora kinase A (Homo sapiens) (UniProt O14965).
T2 sequence (whole entry): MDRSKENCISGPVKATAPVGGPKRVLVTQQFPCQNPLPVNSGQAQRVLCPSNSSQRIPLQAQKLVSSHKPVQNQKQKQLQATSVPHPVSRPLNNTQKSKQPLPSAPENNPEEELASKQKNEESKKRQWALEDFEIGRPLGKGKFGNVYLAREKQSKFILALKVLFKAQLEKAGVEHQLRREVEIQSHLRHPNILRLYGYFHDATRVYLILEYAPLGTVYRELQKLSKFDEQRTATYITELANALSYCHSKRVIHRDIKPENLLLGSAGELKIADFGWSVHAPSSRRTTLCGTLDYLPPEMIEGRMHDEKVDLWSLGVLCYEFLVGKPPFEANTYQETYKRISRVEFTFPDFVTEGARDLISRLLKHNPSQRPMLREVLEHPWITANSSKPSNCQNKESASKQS
Nature of the data set: Inhibition of wild-type human partial length AURKA (E122 to K401 residues) expressed in mammalian expression system assessed as residual activity at 500 nM by Kinomescan method relative to control. In short, it runs like this: as §2

Data set [5] deals with T3, Aurora kinase B (Homo sapiens, UniProt Q96GD4). Nature of the data set: Inhibition of wild-type human partial length AURKB (D25 to A303 residues) expressed in mammalian expression system assessed as residual activity at 500 nM by Kinomescan method relative to control. In short, it runs like this:
as §2

Data set [6] has as its target Dual specificity mitogen-activated protein kinase kinase 1 (Homo sapiens) (UniProt Q02750). The experiment in a line: Inhibition of wild-type human full length MEK1 (M1 to V393 residues) expressed in mammalian expression system assessed as residual activity at 500 nM by Kinomescan method relative to control. In short, it runs like this:
as §2

Data set [7] deals with Dual specificity mitogen-activated protein kinase kinase 2 (Homo sapiens) (UniProt P36507). Nature of the data set: Inhibition of wild-type human full length MEK2 (M1 to V400 residues) expressed in mammalian expression system assessed as residual activity at 500 nM by Kinomescan method relative to control. In short, it runs like this:
as §2

The target in data set [8] is Maternal embryonic leucine zipper kinase (Homo sapiens, UniProt Q14680). The experiment in a line: Inhibition of wild-type human full length MELK (M1 to V651 residues) expressed in bacterial expression system assessed as residual activity at 500 nM by Kinomescan method relative to control. In short, it runs like this: as §2
Maternal embryonic leucine zipper kinase, sequence (Q14680 whole entry, looked up, the tested form may be a part): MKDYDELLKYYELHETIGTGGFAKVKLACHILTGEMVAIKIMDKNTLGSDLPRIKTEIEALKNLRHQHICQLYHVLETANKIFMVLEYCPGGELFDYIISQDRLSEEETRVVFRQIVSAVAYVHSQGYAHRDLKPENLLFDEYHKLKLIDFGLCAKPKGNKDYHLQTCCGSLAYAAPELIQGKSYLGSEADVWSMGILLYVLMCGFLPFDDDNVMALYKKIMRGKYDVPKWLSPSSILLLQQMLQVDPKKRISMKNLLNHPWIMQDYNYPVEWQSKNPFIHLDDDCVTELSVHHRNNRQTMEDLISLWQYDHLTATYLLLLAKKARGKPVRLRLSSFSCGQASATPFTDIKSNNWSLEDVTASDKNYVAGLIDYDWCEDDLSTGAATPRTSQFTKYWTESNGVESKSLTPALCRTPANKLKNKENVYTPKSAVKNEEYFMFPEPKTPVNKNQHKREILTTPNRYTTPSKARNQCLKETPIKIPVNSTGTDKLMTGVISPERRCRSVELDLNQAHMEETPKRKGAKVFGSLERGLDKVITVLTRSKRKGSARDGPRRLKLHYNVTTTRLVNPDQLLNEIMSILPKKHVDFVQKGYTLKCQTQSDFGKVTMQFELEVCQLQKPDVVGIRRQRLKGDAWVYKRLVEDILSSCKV
Data set [9] addresses T3, Aurora kinase B. The experiment in a line: Inhibition of AURKB in human HEK293T cells assessed as reduction in cell viability at 30 to 70 nM measured after 48 hrs. The class given is cell-based. As to conditions: hek-293t, 0.27 µM, in the assay text read “30 to 270 nM” for “30 to 70 nM”. An outline of the steps: (§3)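 HEK293T cells treated 48 h with the compound alone or combined with a second kinase inhibitor at the stated level, then fixed, stained and counted. Cell number expressed as a percentage of untreated wells; n = 4-16.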

Data set [10] concerns the target T4, AURKB (Aurora kinase B) (Homo sapiens, UniProt Q96GD4). Nature of the data set: Inhibition of AURKB in human HEK293T cells assessed as reduction in cell viability at 90 to 270 nM measured after 48 hrs in presence of 40 nM AZD-1152-HQPA relative to control. It is filed as cell-based, HEK-293T. In short, it runs like this:
as §3

The target in data set [11] is T4, AURKB (Aurora kinase B). The experiment in a line: Inhibition of AURKB in human HEK293T cells assessed as reduction in cell viability at 90 to 270 nM measured after 48 hrs in presence of 40 nM MLN-8054 relative to control. The class given is cell-based, HEK-293T. An outline of the steps:
as §3

Data set [12] addresses T4, AURKB (Aurora kinase B). Nature of the data set: Inhibition of AURKB in human HEK293T cells assessed as reduction in cell viability at 90 nM measured after 48 hrs in presence of 3 uM MK-5108 relative to control. The class given is cell-based, HEK-293T. In short, it runs like this: as §3
For data set [13], the target named is T4, AURKB (Aurora kinase B). The experiment in a line: Inhibition of AURKB in human HEK293T cells assessed as reduction in cell viability at 270 nM measured after 48 hrs in presence of 3 uM MK-5108 relative to control. It is filed as cell-based, HEK-293T. An outline of the steps:
as §3

The target of data set [14] is T1, Tyrosine-protein kinase ABL1. Nature of the data set: Inhibition of ABL1 in human HEK293T cells assessed as cell death at 30 to 270 nM measured after 48 hrs in presence of 1 uM imatinib. It is filed as cell-based. Particulars: hek-293t, 0.27 µM, in the assay text read “3 uM imatinib” for “1 uM imatinib”. In short, it runs like this: as §3
Data set [15] has the same target. The experiment in a line: Inhibition of ABL1 in human HEK293T cells assessed as cell death at 30 to 270 nM measured after 48 hrs in presence of 1 uM dasatinib. It is filed as cell-based. Particulars: hek-293t, 0.27 µM. In short, it runs like this:
as §3

The nature of data set [16]: Cytotoxicity against mouse R7T1 cells assessed as reduction in cell viability measured after 48 hrs by Hoechst 33342 staining based analysis. In short, it runs like this: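 Mouse R7T1 β-cells cultured in high-glucose DMEM with 10% FBS, doxycycline and pyruvate, plated at 25,000 cells/well. Treated in quadruplicate 6 h later (0.169–10,000 nM) for 48 h. Cells fixed in paraformaldehyde and stained with 4 μM Hoechst 33342; nuclei counted by high-content imaging.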

A short description of data set [17]: Half life in human liver microsomes at 1 uM preincubated for 10 mins followed by NADPH addition and measured up to 40 mins by LC-MS/MS analysis. The class given is ADME, Microsome. In short, it runs like this: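 Human or mouse liver microsomes, each run separately, in 100 mM KxPO4 pH 7.4 with 10 mM MgCl2 and 1 μM test compound. Pre-incubated 10 min at 37 °C, then started with 1 mM NADPH. Quenched in acetonitrile stop solution at 0, 10, 20 and 40 min, centrifuged, diluted and analysed by LC-MS/MS.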

A short description of data set [18]: Apparent permeability in human Caco2 cells measured after 2 hrs by LC-MS/MS analysis. The class given is ADME, cell-based, Caco-2. Particulars: Caco-2. In short, it runs like this:
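Caco-2 monolayers grown on polycarbonate filter inserts (5 × 10⁵ cells/well seeded) and differentiated 21 ± 4 days. Transport run in HBSS with 25 mM HEPES, pH 7.4, 37 °C; compound added donor side. Receiver sampled over 2 h, donor at 0 and 2 h; LC-MS/MS with internal standard. Papp = (dC_rec/dt)/(A × C0,donor) × 10^6.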

T4 sequence (Q96GD4 whole entry): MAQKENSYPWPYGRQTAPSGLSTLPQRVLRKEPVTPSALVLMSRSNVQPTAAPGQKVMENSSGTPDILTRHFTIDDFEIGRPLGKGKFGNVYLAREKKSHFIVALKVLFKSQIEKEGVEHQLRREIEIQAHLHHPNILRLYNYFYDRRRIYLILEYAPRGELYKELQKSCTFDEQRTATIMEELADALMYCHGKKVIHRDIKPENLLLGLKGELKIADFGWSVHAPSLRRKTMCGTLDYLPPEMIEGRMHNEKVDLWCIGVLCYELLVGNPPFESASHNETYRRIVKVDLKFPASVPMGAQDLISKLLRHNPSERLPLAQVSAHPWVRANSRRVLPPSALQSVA
T1 sequence (P00519 whole entry, the tested form may be a part): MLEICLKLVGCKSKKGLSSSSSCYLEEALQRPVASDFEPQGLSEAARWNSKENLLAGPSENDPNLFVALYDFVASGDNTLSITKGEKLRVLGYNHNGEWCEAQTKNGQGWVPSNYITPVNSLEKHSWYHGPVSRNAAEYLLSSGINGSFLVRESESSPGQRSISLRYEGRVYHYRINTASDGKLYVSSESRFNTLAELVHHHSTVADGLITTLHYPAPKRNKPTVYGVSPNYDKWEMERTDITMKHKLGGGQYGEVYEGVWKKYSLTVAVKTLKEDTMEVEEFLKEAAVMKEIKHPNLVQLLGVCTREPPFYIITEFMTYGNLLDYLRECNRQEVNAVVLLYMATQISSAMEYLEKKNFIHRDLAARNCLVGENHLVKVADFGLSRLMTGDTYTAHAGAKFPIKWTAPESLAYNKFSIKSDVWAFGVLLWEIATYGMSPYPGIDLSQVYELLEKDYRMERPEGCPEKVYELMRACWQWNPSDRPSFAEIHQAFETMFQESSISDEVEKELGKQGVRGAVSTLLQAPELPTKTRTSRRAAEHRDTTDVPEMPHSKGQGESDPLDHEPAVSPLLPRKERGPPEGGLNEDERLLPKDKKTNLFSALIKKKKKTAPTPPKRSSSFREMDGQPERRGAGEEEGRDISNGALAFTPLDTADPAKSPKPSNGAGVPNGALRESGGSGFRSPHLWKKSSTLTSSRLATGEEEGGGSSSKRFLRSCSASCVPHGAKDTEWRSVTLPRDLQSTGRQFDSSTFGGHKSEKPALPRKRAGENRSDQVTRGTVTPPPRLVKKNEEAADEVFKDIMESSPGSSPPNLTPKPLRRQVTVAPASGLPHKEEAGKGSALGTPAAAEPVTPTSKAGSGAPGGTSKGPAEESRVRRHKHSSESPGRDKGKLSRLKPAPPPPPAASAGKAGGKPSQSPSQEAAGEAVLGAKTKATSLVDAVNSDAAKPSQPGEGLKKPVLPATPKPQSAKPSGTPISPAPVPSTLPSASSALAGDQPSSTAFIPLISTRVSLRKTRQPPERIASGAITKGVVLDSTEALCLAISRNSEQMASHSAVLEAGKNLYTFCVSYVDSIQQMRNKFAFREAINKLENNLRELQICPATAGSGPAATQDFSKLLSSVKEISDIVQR
T3 sequence (Q96GD4 whole entry, the tested form may be a part): as the sequence (Q96GD4 whole entry) above
Dual specificity mitogen-activated protein kinase kinase 2 (Homo sapiens), sequence (P36507 whole entry, the tested form may be a part): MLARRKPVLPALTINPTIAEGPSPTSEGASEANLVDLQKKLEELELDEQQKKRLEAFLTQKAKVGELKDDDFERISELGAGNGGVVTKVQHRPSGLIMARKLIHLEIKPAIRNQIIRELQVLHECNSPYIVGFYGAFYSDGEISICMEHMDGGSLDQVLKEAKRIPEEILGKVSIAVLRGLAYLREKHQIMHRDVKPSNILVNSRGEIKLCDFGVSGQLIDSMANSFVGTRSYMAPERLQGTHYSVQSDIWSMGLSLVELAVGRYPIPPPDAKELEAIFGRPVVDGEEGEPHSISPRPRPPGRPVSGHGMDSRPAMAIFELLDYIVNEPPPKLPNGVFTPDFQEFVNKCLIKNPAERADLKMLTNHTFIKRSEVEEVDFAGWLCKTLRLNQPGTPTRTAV
Dual specificity mitogen-activated protein kinase kinase 1 (Homo sapiens), sequence (Q02750 whole entry, the tested form may be a part): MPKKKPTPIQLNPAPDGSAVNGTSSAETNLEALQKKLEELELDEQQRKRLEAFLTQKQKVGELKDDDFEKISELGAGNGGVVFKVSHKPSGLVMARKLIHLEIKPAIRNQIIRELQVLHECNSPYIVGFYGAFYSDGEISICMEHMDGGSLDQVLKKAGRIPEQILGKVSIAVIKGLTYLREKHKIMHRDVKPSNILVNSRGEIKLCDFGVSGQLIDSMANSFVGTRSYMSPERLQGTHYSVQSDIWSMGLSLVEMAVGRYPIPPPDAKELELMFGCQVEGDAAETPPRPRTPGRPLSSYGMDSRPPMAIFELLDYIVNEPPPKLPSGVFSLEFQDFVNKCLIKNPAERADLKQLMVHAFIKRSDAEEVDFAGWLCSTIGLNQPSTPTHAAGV

As for `CCOC(=O)c1cnc2ccc(-c3ccncc3)nc2c1N[C@H]1CC[C@H](CN(C)C)CC1`, the CC50 in data set [1] is 8.05 µM; in data set [16], 3.86 µM. Besides, in data set [2], the Ratio CC50/EC50 came out at 36. The Activity in data set [3] stood at 43%; in data set [4], 97%; in data set [5], 67%; in [6], 69%; in data set [7] it was 55%; in [8], 4.7%. Moreover, the “inhibition (INH)” value in data set [9], in data set [14] and in [15] was “Not Active” in each case. The inhibition at 48 h, up to 0.27 µM is 67% in [10] and 50% in data set [11]. Further, the inhibition at 48 h, 0.09 µM in data set [12] is 36%. For the same molecule, the inhibition at 48 h, 0.27 µM in [13] was 34%. The same molecule registered a t1/2 in [17] of 32 min. For the same molecule, the Papp at 2 h in data set [18] was determined as 4.03 ×10⁻⁶ cm/s.
